# Test results as given in the array DNA melting data of Ke et al. (doi:10.1101/2024.01.08.574731).
# Columns and labels:
# [1] = melting temperature; fluorescence melt of hairpins on a sequencing array, two-state fit, raised by 9.35 °C to match UV melts; settings: sodium 0.088 M
# Summary of the method: (§1)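 Folding enthalpy and melting temperature were estimated with bootstrapped two-state fits and combined across four replicates by inverse-variance weighting, with fitted temperatures raised by 9.35 °C to match UV melts. The data were Cy3 fluorescence of library hairpins, with annealed Cy3 and quencher oligos, on a sequenced MiSeq flow cell in 50 mM Na-HEPES pH 8.0, 25 mM NaCl, imaged in 2.5 °C steps up to 60 °C and normalised to pre-quench Cy3 and control constructs.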
# [2] = folding enthalpy; higher = less favourable; fluorescence melt of hairpins on a sequencing array, two-state fit; settings: sodium 0.088 M
# Summary of the method: as §1
Sequence,Tm [1] [°C],folding enthalpy [2] [kcal/mol]
GGCCGGGGAAACCTGGCC ((((.((....)).)))),68,-38.4
GCATCTCGAAAGAGCTGC (((.(((....))).))),48.2,-30.9
GGATCACGAAAGTGTTCC (((.(((....))).))),50.8,-34.3
GGATTAGGAAACTGATCC ((((.((....)).)))),41.8,-33.7
GCCTTCGAAAGAAATGGC ((((((....)))..))),38.5,-24.6
GCACACGAAAGTGCTTGC ((((((....)))..))),53.6,-20.8
GTTTAAGGAAACTTAAGC (.(((((....))))).),32.4,-13.9
GCAAGCGAAAGCTATTGC ((((((....)))..))),42.8,-17.5
GTCTCTTCGAAAGAAGAC (((..(((....)))))),32,-9.3
GATCATTAGAATGATC ((((((....)))))),45.8,-28.6
GCGACAGTTCGC ((((....)))),47.7,-17.4
GCAGTAGGAAACTACCGC ((.((((....)))).)),41,-22.5
GCGTTGCGAAAGCTATGC ((.(.((....)).).)),48.6,-23.7
GATGGAGAAATCCATC ((((((....)))))),51,-30
GCTCAAGGAAACTTGAAC (.(((((....))))).),31.8,-15
GCAATCGAAAGATGTTGC ((((((....)))..))),34.6,-15.9
GCTTACGAAAGTAAGC ((((((....)))))),68.9,-31.8
GATCTTAATCAAGATC ((((((....)))))),38.6,-26.5
GCTGGGCGAAAGCCTGGC ((..(((....)))..)),60.9,-24.5
GTGGGTGAAAACCCAC ((((((....)))))),67.3,-28.1
GATCTAGACATAGATC ((((((....)))))),47.9,-35
GGGCAACGAAAGTTTCCC (((.(((....))).))),47.4,-32.1
GCACACGAAAGTGGGTGC ((((((....)))..))),53.5,-24.1

Sequence,Tm [1] [°C],folding enthalpy [2] [kcal/mol]
GAGACGGGAAACTGTCTC (((((.(....).))))),51.5,-41.1
GGGGTGGGAAACCGCCCC ((((.((....)).)))),65.9,-38.1
GGATGCGGAAACGTGTCC (((..((....))..))),48.4,-34.9
GGCAACGAAAGTTAAGCC ((((((....)))..))),45.7,-24
GCGTTTACACGC ((((....)))),54.3,-23.2
GTGGGACGAAAGTCGCAC (((.(((....))).))),66.3,-38.6
GTGACAGGAAACTATCAC ((((.((....)).)))),33.2,-19.4
GCCAAGCGAAAGCATGGC ((((.((....)).)))),67,-34.9
GCATGGCGAAAGCAAAGC ((.(.((....)).).)),31.8,-10.9
GATGACGGAAACATCATC (((((.(....).))))),34.8,-31.2
GCGATGGTCGC ((((...)))),47.8,-7.34
GCGTGCGAAAGCACACGC ((((((....)))..))),64.5,-15
GGCGCTCCGAAAGGAGCC (((..(((....)))))),47.8,-7.43
GGAGCTCGAAAGAGTTCC (((.(((....))).))),57.4,-42.9
GCTACCCGAAAGGGAAGC (((.(((....))).))),58.6,-32.5
GATCACCAAAGTGATC ((((((....)))))),55.2,-50.8
GCGAACGAAAGTTCACGC ((((((....)))..))),48.9,-22.9
GATCTGGTATCAGATC ((((((....)))))),55.5,-41.8
GGCTCTGGAAACGGAGCC (((((.(....).))))),60,-47.1
GCTTACGGAAACGTGAGC (((.(((....))).))),52.6,-43.4
GATCCCTGGCGGGATC ((((((....)))))),59.1,-37.2
GGGCTGGGAAACCGGCTC (.((.((....)).)).),49.1,-19.7
GATATACGAAAGTACATC (((.(((....))).))),30.5,-27.2

Sequence,Tm [1] [°C],folding enthalpy [2] [kcal/mol]
GGCCTCGCGAAAGCGGCC (((..(((....)))))),59.4,-17.5
GTAGACGAAAGTCTTTAC ((((((....)))..))),29.3,-10.4
GTATTCCGAAAGGATAC (((.(((....)))))),38.9,-19.7
GGGTGACGAAAGTCCCC (((.(((....)))))),58.4,-34.9
GCCCGCGGAAACGCAGGC (((.(((....))).))),62.4,-32.4
GATAAGCGAAAGCTAATC (((.(((....))).))),41.5,-16.8
GATCCAGGAAACTGGGTC ((.((((....)))).)),49.9,-29.9
GGAGGCGAAAGCCGTCC ((((((....))).))),52.9,-9.55
GACATCCGAAAGGAAGTC (((.(((....))).))),48.8,-36.6
GTATCCGAAAGGAATAC ((((((....))).))),40.4,-23.2
GAAGTAGGAAACCACTTC (((((.(....).))))),34.8,-24.7
GCTAGCGAAAGCTCAAGC ((((((....)))..))),38,-14
GGATTCGAAAGAACCTCC ((((((....)))..))),37.8,-16.7
GTACATGGAAACATGCAC ((.((((....)))).)),39.2,-22.7
GCCACGCGAAAGCTAGGC (((..((....))..))),52.1,-21.9
GTCCCCGAAAGGGCGGAC ((((((....)))..))),42.8,-15.4
TCTCTGAAAAGAGA (((((....))))),37.2,-12.1
GACTGAACGAAAGTTGTC (((..(((....)))))),32.8,-19.5
GGGAAAGGAAACTCTCCC ((((.((....)).)))),30.2,-17.2
GGTGTCGGAAACAACACC (((((.(....).))))),45.2,-36.1
GATCGGCAGACCGATC ((((((....)))))),57.5,-38
GCCACTGGAAACAACGGC (((..((....))..))),27.6,-17.3
GTGTCTTCGAAAGAACAC (((..(((....)))))),32.9,-17.2

Sequence,Tm [1] [°C],folding enthalpy [2] [kcal/mol]
GAATTGGGAAACCAACTC ((.((((....)))).)),26,-10.9
GTCCATGCGAAAGCAGAC (((..(((....)))))),35.3,-12.9
GATCGTGCCCACGATC ((((((....)))))),59.7,-39.8
GATCTTGCGCAAGATC ((((((....)))))),55.5,-54.1
GGTTTTGGAAACAAAACC (((((((....))))))),58.6,-50.2
GCCAGCGAAAGCTACGGC ((((((....)))..))),49.8,-19.9
GGGTGAGGAAACTCATCC ((.((((....)))).)),49.2,-43.1
GCGAATCCTCGC ((((....)))),46.3,-24.5
GATCTGATAACAGATC ((((((....)))))),47,-35.7
GCGACCAGTCGC ((((....)))),57.3,-32.7
GCAGTAGGAAACTACTAC (.(((((....))))).),32.2,-17.2
AACGAGAAATCGTT (((((....))))),38.5,-16.9
GGAGATCCGAAAGGATCC (((..(((....)))))),42,-9.31
GATCAGGGTGCTGATC ((((((....)))))),51.5,-31.2
GACAAACGAAAGTTAGTC (((.(((....))).))),44.3,-30.9
GAGGCACGAAAGTGTCTC (((.(((....))).))),64.5,-29
GATCGGAACACCGATC ((((((....)))))),55.2,-39.9
GGATGACGAAAGTCTTCC (((.(((....))).))),52.9,-42.5
GACATAGAAATATGTC ((((((....)))))),45.5,-30
GGGACCGAAAGGTTTCCC ((((((....)))..))),42.5,-18.6
GACGTGGGAAACCACACC (..((((....))))..),25.5,-11.9
GTAGGGCGAAAGCCGTAC (((.(((....))).))),56.8,-23.6
GATCCAGCTGTGGATC ((((((....)))))),50.3,-38.8
